The source of these data is ChEMBL document CHEMBL1811915, “Discovery of new chromone containing sulfonamides as potent inhibitors of bovine cytosolic carbonic anhydrase” (Bioorg Med Chem, 2011).

What is called inhibition is the share of the control response that was lost under treatment. In general, Ki refers to the equilibrium dissociation constant of an inhibitor or competing ligand from its target.

The species entered for experiment [1] is Bos taurus. The experiment in a line: Inhibition of bovine carbonic anhydrase assessed as formation of p-nitrophenol from p-nitrophenyl acetate substrate at 0.5 mM after 30 mins by spectrophotometric method. In outline: (§1)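 Bovine cytosolic CA (CA-I plus CA-II mix, 98.9% pure), 0.35 U/well, in 50 mM Tris–sulfate pH 7.6 with 0.1 mM ZnCl₂. Compound in DMSO is pre-incubated with enzyme for 10 min at 25 °C and pre-read at 348 nm. p-Nitrophenyl acetate is added to 0.6 mM final, then read at 348 nm after 30 min at 25 °C. Percent inhibition is relative to DMSO control; mean of three independent experiments ± sem.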

A short description of experiment [2]: Inhibition of bovine carbonic anhydrase assessed as formation of p-nitrophenol from p-nitrophenyl acetate substrate after 30 mins by spectrophotometric method. Also noted: species or system Bos taurus. A digest of the protocol: as §1

On to `CCOC1Oc2ccc(F)cc2C(=O)/C1=C\Nc1ccc(S(N)(=O)=O)cc1` (centres undefined), for which the inhibition in experiment [1] is 71.2%. Also, the IC50 in experiment [2] is 4.31 µmol.
With `CC(=O)Nc1nnc(S(N)(=O)=O)s1` [ACETAZOLAMIDE], the inhibition in experiment [1] was determined as 91.3%. The IC50 in experiment [2] turned out to be 1.13 µmol.
Taken in the same sequence, the figures for `CCOC1Oc2ccccc2C(=O)/C1=C\Nc1cccc(S(N)(=O)=O)c1` (centres undefined) were 67.6% and 17.72 µmol.
Taken in the same sequence, the figures for `CCOC1Oc2ccc(Br)cc2C(=O)/C1=C\Nc1ccc(S(N)(=O)=O)cc1` (centres undefined) were 65.2% and 16.12 µmol.
The corresponding values for `CCOC1Oc2ccc(F)cc2C(=O)/C1=C\Nc1cccc(S(N)(=O)=O)c1` (centres undefined) are 66.8% and 11.37 µmol.
For `CCOC1Oc2c(Br)cc(Br)cc2C(=O)/C1=C\Nc1ccc(S(N)(=O)=O)cc1` (centres undefined), in experiment [1], the inhibition came to 67.3%. Further, the IC50 in experiment [2] turned out to be 21.12 µmol.
With `NS(=O)(=O)C(F)(F)F` [TRIFLUOROMETHANESULFONAMIDE], the Ki in experiment [2] is 0.002 µM.
As to `CCOC1Oc2c(Br)cc(Br)cc2C(=O)/C1=C\Nc1cccc(S(N)(=O)=O)c1` (centres undefined), the inhibition in experiment [1] turned out to be 61.2%. In experiment [2], the IC50 is 29.12 µmol.
Taken in the same sequence, the figures for `CCOC1Oc2ccc(CC)cc2C(=O)/C1=C\Nc1cccc(S(N)(=O)=O)c1` (centres undefined) were 65.3% and 11.71 µmol.
The corresponding values for `CCOC1Oc2ccc(CC)cc2C(=O)/C1=C\Nc1ccc(S(N)(=O)=O)cc1` (centres undefined) are 69.7% and 16.63 µmol.
The corresponding values for `CCOC1Oc2ccc(Br)cc2C(=O)/C1=C\Nc1cccc(S(N)(=O)=O)c1` (centres undefined) are 68.8% and 18.27 µmol.
With `CCOC1Oc2ccccc2C(=O)/C1=C\Nc1ccc(S(N)(=O)=O)cc1` (centres undefined), the inhibition in experiment [1] was 64%. The IC50 in experiment [2] was found to be 19.21 µmol.
Regarding `CS(N)(=O)=O` [METHANESULFONAMIDE], the Ki in experiment [2] was 100 µM.
